Columns and labels:
[1] = biological target: T1, Angiotensin-converting enzyme (Rattus norvegicus, UniProt P47820); experiment: Inhibition of Angiotensin I converting enzyme (ACE) purified from rat testis
T1 sequence (P47820 whole entry): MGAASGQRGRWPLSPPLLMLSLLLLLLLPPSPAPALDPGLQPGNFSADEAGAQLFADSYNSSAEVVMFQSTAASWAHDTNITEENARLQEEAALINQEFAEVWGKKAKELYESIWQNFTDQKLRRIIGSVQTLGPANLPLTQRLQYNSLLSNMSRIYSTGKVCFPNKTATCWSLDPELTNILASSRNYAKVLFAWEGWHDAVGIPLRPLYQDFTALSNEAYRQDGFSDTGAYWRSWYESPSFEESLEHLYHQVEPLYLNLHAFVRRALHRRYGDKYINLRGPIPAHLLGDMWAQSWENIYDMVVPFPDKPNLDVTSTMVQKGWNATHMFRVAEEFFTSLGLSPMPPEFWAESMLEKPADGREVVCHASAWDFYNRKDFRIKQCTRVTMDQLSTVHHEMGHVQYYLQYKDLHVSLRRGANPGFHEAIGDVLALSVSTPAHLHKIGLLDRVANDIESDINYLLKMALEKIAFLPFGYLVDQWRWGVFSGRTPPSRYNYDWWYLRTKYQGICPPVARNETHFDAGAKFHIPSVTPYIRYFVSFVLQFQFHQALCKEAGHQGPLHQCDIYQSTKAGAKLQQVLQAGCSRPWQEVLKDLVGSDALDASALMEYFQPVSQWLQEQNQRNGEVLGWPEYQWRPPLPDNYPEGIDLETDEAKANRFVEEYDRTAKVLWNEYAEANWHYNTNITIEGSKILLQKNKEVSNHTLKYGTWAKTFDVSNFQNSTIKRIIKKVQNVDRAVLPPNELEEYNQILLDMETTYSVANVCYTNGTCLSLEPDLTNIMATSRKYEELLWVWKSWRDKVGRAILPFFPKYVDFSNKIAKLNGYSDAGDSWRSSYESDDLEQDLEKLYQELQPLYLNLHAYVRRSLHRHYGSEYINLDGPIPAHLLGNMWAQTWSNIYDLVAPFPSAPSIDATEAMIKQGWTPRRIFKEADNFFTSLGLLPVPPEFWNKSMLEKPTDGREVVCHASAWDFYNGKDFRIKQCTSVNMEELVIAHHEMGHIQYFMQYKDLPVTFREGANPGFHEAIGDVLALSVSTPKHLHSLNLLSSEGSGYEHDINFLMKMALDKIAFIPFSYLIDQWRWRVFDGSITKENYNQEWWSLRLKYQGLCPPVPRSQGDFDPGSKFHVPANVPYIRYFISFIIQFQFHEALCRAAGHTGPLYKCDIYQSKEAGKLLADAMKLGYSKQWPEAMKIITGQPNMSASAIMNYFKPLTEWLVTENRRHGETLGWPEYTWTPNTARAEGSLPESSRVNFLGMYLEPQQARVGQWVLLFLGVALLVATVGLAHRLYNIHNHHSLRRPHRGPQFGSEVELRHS
Summary of the method: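 ACE purified from rat testis, final 0.02 pmol/100 µL, preincubated 10 min at 37 °C with or without various inhibitor concentrations in 50 mM Tris/HCl/NaCl 1% pH 7.4. Then 50 µM N-Cbz-Phe-His-Leu (Km 50 µM) added for 30 min. Stopped with 2 N NaOH and diluted with water. Released His-Leu measured fluorometrically.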

Neprilysin = biological target: T2, Neprilysin (Oryctolagus cuniculus, UniProt P08049); experiment: Inhibition of neutral endopeptidase (NEP) isolated from rabbit kidney
T2 sequence (P08049 whole entry): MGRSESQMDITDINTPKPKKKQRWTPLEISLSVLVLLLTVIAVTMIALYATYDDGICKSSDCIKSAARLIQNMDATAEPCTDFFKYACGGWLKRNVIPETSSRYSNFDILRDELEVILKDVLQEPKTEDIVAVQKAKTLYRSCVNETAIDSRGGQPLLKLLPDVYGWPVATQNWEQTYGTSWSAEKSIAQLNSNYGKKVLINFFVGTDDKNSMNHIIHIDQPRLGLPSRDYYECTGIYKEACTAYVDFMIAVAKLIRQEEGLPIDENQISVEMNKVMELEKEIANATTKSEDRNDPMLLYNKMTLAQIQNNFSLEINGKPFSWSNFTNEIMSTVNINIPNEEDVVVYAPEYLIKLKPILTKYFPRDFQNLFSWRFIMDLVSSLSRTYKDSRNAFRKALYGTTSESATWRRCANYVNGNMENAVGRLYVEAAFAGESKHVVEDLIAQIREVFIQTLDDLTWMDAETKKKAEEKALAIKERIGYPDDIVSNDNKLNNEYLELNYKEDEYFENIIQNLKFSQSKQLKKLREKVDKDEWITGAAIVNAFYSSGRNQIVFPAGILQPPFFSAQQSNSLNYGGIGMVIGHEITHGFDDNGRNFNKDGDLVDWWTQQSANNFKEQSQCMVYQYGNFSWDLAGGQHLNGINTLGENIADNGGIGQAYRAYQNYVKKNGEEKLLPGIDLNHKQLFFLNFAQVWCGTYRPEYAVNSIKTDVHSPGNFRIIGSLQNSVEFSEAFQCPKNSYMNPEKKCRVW
Summary of the method: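 Rabbit kidney NEP purified to homogeneity, final 250 ng/mL, preincubated 10 min at 37 °C with or without rising inhibitor concentrations in 50 mM Tris-HCl pH 7.4. Then 50 µM DGPA (Dansyl-Gly-(p-NO2)Phe-β-Ala; Km 37 µM) added for 1 h. Stopped with DMSO. Fluorescence read at ex 340/em 530 nm.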

[2] = biological target: T3, Endothelin-converting enzyme 1 (Homo sapiens, UniProt P42892); experiment: Inhibition activity towards human recombinant Endothelin-converting enzyme 1 (hECE-1c) expressed in Cos-7 cells; type: cell-based
T3 sequence (P42892 whole entry): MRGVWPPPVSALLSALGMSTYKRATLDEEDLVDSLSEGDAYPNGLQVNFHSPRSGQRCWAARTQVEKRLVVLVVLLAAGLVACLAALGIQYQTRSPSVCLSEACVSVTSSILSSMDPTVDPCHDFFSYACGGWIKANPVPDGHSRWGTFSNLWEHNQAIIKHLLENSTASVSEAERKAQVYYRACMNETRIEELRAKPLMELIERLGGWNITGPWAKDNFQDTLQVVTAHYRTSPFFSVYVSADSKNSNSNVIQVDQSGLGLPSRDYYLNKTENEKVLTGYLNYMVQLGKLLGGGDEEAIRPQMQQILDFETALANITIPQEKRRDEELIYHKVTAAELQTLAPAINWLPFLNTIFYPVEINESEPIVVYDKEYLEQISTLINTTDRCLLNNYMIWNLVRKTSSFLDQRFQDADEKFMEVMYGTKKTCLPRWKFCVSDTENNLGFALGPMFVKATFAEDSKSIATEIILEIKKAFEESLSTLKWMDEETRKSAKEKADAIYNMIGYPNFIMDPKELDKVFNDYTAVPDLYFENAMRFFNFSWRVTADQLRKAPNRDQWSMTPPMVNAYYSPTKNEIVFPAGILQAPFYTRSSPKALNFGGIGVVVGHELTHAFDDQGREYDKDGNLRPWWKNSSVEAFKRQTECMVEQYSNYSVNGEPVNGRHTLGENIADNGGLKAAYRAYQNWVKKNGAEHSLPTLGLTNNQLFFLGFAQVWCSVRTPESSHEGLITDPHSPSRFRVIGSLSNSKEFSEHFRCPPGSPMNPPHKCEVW
Summary of the method: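 Recombinant human ECE-1c from Cos-7 cells, 4 µg total protein per well, preincubated 10 min at 37 °C in 50 mM tris-maleate pH 6-8 with or without rising inhibitor concentrations. Reaction started with 20 µM (Pya21-(p-NO2)Phe22)bigET(19-35) (Km 20 µM), run 1 h at 37 °C, stopped by cooling. Fluorescence read at ex 340/em 400 nm.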

C[C@@H](c1ccccc1)[C@H](CS)C(=O)N[C@@H](Cc1c[nH]c2ccccc12)C(=O)O
Ki [1]: 0.015 µM
Ki (Neprilysin): 0.0025 µM
Ki [2]: 0.78 µM

CC(c1ccc(-c2ccccc2)cc1)C(CS)C(=O)N[C@@H](Cc1c[nH]c2ccccc12)C(=O)O (some centres not stated)
Ki [1]: 0.062 µM
Ki (Neprilysin): 0.0048 µM
Ki [2]: 0.22 µM

O=C(O)[C@H](Cc1c[nH]c2ccccc12)NC(=O)[C@@H](CS)[C@H]1CCc2ccccc21
Ki [1]: 0.01 µM
Ki (Neprilysin): 0.0021 µM
Ki [2]: 0.29 µM

O=C(O)C(Cc1c[nH]c2ccccc12)NC(=O)C(CS)c1cccc(-c2ccccc2)c1 (configuration not stated)
Ki [1]: 0.15 µM
Ki (Neprilysin): 0.035 µM
Ki [2]: 0.9 µM

O=C(O)[C@H](Cc1c[nH]c2ccccc12)NC(=O)[C@H](CS)[C@H]1CCc2ccccc21
Ki [1]: 0.043 µM
Ki (Neprilysin): 0.0007 µM
Ki [2]: 0.026 µM

C[C@H](c1ccccc1)[C@H](CS)C(=O)N[C@@H](Cc1c[nH]c2ccccc12)C(=O)O
Ki [1]: 0.029 µM
Ki (Neprilysin): 0.0022 µM
Ki [2]: 0.1 µM

O=C(O)[C@H](Cc1c[nH]c2ccccc12)NC(=O)[C@H](CS)[C@@H]1CCc2ccccc21
Ki [1]: 0.17 µM
Ki (Neprilysin): 0.027 µM
Ki [2]: 0.68 µM

O=C(O)C(Cc1c[nH]c2ccccc12)NC(=O)C(CS)c1cccc2ccccc12 (configuration not stated)
Ki [1]: 0.15 µM
Ki (Neprilysin): 0.022 µM
Ki [2]: 1.56 µM

O=C(O)C(Cc1c[nH]c2ccccc12)NC(=O)C(CS)C1CCCc2ccccc21 (configuration not stated)
Ki [1]: 0.018 µM
Ki (Neprilysin): 0.0045 µM
Ki [2]: 0.3 µM

O=C(O)[C@H](Cc1c[nH]c2ccccc12)NC(=O)[C@@H](CS)[C@@H]1CCc2ccccc21
Ki [1]: 0.041 µM
Ki (Neprilysin): 0.01 µM
Ki [2]: 1.14 µM

O=C(N[C@@H](Cc1c[nH]c2ccccc12)C(=O)O)C(CS)[C@@H]1CCCc2ccccc21 (some centres not stated)
Ki [1]: 0.026 µM
Ki (Neprilysin): 0.008 µM
Ki [2]: 0.67 µM

C[C@H](c1ccccc1)[C@@H](CS)C(=O)N[C@@H](Cc1c[nH]c2ccccc12)C(=O)O
Ki [1]: 0.29 µM
Ki (Neprilysin): 0.005 µM
Ki [2]: 0.58 µM

O=C(O)[C@H](Cc1c[nH]c2ccccc12)NC(=O)[C@@H](CS)[C@H]1CCCc2ccccc21
Ki [1]: 0.01 µM
Ki (Neprilysin): 0.003 µM
Ki [2]: 0.19 µM

O=C(O)C(Cc1c[nH]c2ccccc12)NC(=O)C(CS)C1CCc2ccccc21 (configuration not stated)
Ki [1]: 0.02 µM
Ki (Neprilysin): 0.0018 µM
Ki [2]: 0.1 µM

CC(c1ccc2ccccc2c1)C(CS)C(=O)NC(Cc1c[nH]c2ccccc12)C(=O)O (configuration not stated)
Ki [1]: 0.047 µM
Ki (Neprilysin): 0.0054 µM
Ki [2]: 0.98 µM

CC(c1ccccc1)C(CS)C(=O)NC(Cc1c[nH]c2ccccc12)C(=O)O (configuration not stated)
Ki [1]: 0.04 µM
Ki (Neprilysin): 0.003 µM
Ki [2]: 0.3 µM

CC(c1cccc2ccccc12)C(CS)C(=O)NC(Cc1c[nH]c2ccccc12)C(=O)O (configuration not stated)
Ki [1]: 0.079 µM
Ki (Neprilysin): 0.051 µM
Ki [2]: 0.6 µM

C[C@H](c1ccc(-c2ccccc2)cc1)[C@@H](CS)C(=O)N[C@@H](Cc1c[nH]c2ccccc12)C(=O)O
Ki [1]: 0.33 µM
Ki (Neprilysin): 0.005 µM
Ki [2]: 0.19 µM

O=C(O)C(Cc1c[nH]c2ccccc12)NC(=O)C(CS)c1ccc(-c2ccccc2)cc1 (configuration not stated)
Ki [1]: 0.077 µM
Ki (Neprilysin): 0.135 µM
Ki [2]: 4.15 µM

C[C@@H](c1ccc(-c2ccccc2)cc1)[C@@H](CS)C(=O)N[C@@H](Cc1c[nH]c2ccccc12)C(=O)O
Ki [1]: 0.13 µM
Ki (Neprilysin): 0.0015 µM
Ki [2]: 0.135 µM

O=C(O)[C@H](Cc1c[nH]c2ccccc12)NC(=O)[C@H](CS)[C@@H]1CCCc2ccccc21
Ki [1]: 0.134 µM
Ki (Neprilysin): 0.043 µM
Ki [2]: 1.24 µM

C[C@@H](c1ccccc1)[C@@H](CS)C(=O)N[C@@H](Cc1c[nH]c2ccccc12)C(=O)O
Ki [1]: 0.033 µM
Ki (Neprilysin): 0.0024 µM
Ki [2]: 0.2 µM

O=C(O)[C@H](Cc1c[nH]c2ccccc12)NC(=O)[C@H](CS)[C@H]1CCCc2ccccc21
Ki [1]: 0.076 µM
Ki (Neprilysin): 0.003 µM
Ki [2]: 0.25 µM

C[C@@H](c1ccc(-c2ccccc2)cc1)[C@H](CS)C(=O)N[C@@H](Cc1c[nH]c2ccccc12)C(=O)O
Ki [1]: 0.038 µM
Ki (Neprilysin): 0.035 µM
Ki [2]: 0.92 µM
